# Laboratory results reported in ChEMBL document CHEMBL1152898, “Synthesis and antitumor activity of some new xanthotoxin derivatives” (Eur J Med Chem, 2009).
# Calls of active or inactive are those of the source. The rule behind the calls is not given here.
# Key:
# MCF7 = assay: Antitumor activity against human MCF7 cells after 72 hrs by MTS assay; assay type: functional, cell-based
# In short: (§1)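 HeLa or MCF-7 cells were grown in Eagle's MEM with Earle's salts, 2 mM L-glutamine, 1.0 mM pyruvate, 0.1 mM NEAA and 10% FBS. MCF-7 medium also had 0.01 mg/mL insulin. Cells were seeded at 10⁴/well and dosed at 24 h, giving final 5, 10, 50, 100 µg/mL in 2.5% DMSO. After 72 h, MTS was read at 3 h with pre-reagent absorbance subtracted. Triplicates were compared with 2.5% DMSO controls.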
# HeLa [1] = assay: Antitumor activity against human HeLa cells after 72 hrs by MTS assay; assay type: functional, cell-based; in short: as §1
# HeLa [2] = assay: Antitumor activity against human HeLa cells assessed as cell viability at 10 ug/ml after 72 hrs by MTS assay; assay type: functional; conditions: read-out: Activity; in short: as §1
# HeLa [3] = assay: Antitumor activity against human HeLa cells assessed as cell viability at 100 ug/ml after 72 hrs by MTS assay; assay type: functional; conditions: read-out: Activity; in short: as §1
# HeLa [4] = assay: Antitumor activity against human HeLa cells assessed as cell viability at 50 ug/ml after 72 hrs by MTS assay; assay type: functional; conditions: read-out: Activity; in short: as §1
# HeLa [5] = assay: Antitumor activity against human HeLa cells assessed as cell viability at 5 ug/ml after 72 hrs by MTS assay; assay type: functional; conditions: read-out: Activity; in short: as §1
SMILES,Activity (MCF7),IC50 (HeLa [1]) [µg/mL],viability at 10 µg/mL (HeLa [2]) [%],viability at 100 µg/mL (HeLa [3]) [%],viability at 50 µg/mL (HeLa [4]) [%],viability at 5 µg/mL (HeLa [5]) [%]
COc1c2occc2cc2ccc(=O)oc12 [METHOXSALEN],inactive,7.6,51,16,21,62
COc1c2occc2c(NC(=S)NCc2ccccc2)c2ccc(=O)oc12,inactive,7.5,56,35,34,74
COc1c2occc2c(N2C(=O)CSC2c2ccc(Br)cc2)c2ccc(=O)oc12 (stereo not given),inactive,40,91,26,26,82
CCNC(=S)Nc1c2ccoc2c(OC)c2oc(=O)ccc12,inactive,23,70,41,35,101
COc1c2occc2c(/N=C/c2cccs2)c2ccc(=O)oc12,inactive,7.2,53,28,32,70
